Measurements reported in ChEMBL document CHEMBL1136574, “Organic phenyl arsonic acid compounds with potent antileukemic activity” (Bioorg Med Chem Lett, 2003).

Assays:
MOLT-3 = experiment: Antileukemic activity against human leukemia MOLT-3(T-lineage ALL) cell line; type: functional, cell-based
Summary of the method: (§1)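 Cells treated with compounds in 96-well plates, incubated 48 h at 37 °C; cytotoxicity read by MTT assay; IC50 values calculated by curve fitting.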

NALM-6 = experiment: Antileukemic activity against human leukemia NALM-6 (B-lineage ALL) cell line; type: functional, cell-based; summary of the method: as §1

Row | SMILES | IC50 (MOLT-3) | IC50 (NALM-6)
1 | COc1cc2ncnc(Nc3ccc([As](=O)(O)O)cc3)c2cc1OC | > 100 µM | > 100 µM
2 | COc1cc2ncnc(Nc3ccccc3[As](=O)(O)O)c2cc1OC | 55.6 µM | 46.6 µM
3 | CSc1nccc(Nc2ccc(/N=N/c3ccc([As](=O)(O)O)cc3)cc2)n1 | 4.1 µM | 6.1 µM
4 | O=[As](O)(O)c1ccc(/N=N/c2ccc(Nc3[nH]cnc4ncnc3-4)cc2)cc1 | 21.6 µM | 22.5 µM
5 | COc1cc2ncnc(Nc3ccc(/N=N/c4ccc([As](=O)(O)O)cc4)cc3)c2cc1OC | 13.9 µM | 16.9 µM
6 | O=[As](O)(O)c1ccc(/N=N/c2ccc(Nc3nc(C(Cl)(Cl)Cl)nc4ccccc34)cc2)cc1 | 2 µM | 1.1 µM
7 | CSc1nccc(Nc2ccccc2[As](=O)(O)O)n1 | 2.3 µM | 1.5 µM
8 | CSc1nccc(Nc2ccc([As](=O)(O)O)cc2)n1 | 9.1 µM | 5.6 µM
9 | O=[As](O)(O)c1ccc(Nc2nc(C(Cl)(Cl)Cl)nc3ccccc23)cc1 | > 100 µM | > 100 µM
10 | O=[As](O)(O)c1ccccc1Nc1nc(C(Cl)(Cl)Cl)nc2ccccc12 | > 100 µM | > 100 µM
11 | Nc1ccc([As](=O)(O)O)cc1 [ARSANILIC ACID] |  | > 100 µM
